# Results taken from paper PMC4642222 (Biochemistry, 2015).
# Entries after “also recorded” stand apart in the source; their conditions may differ. Where no end group is shown, it is not given here.
# T1: FLNa Ig21 (Homo sapiens, UniProt P21333)
# T1 sequence (P21333 2236-2329 limits assumed): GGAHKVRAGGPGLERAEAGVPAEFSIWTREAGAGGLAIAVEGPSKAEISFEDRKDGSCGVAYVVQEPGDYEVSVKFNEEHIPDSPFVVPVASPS
# Key:
# [1] = system: MAS; assay: Filamin A phosphorylation in HEK-MAS cells; assay type: cell-based, human
# Outline: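 HEK293 cells with doxycycline-inducible (100 ng/mL) myc-tagged MAS were induced 24 h with or without MAS inverse agonist (10 μM), then serum-starved 2 h with inverse agonist or H-89 (10 μM each). They were then treated 1 h with MAS agonist (10 μM) plus H-89; uninduced cells served as controls. Lysates were Western-blotted for pS2152-FLNa, FLNa and GAPDH, and pFLNa/FLNa was given as fold over uninduced. Mean ± SEM, N = 3, unpaired t test.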
# [2] = molecular target: Filamin A (Homo sapiens) (UniProt P21333); details: cited from earlier work
# [3] = Peptide solubility in ITC buffer; assay type: physicochemical; details: 25 mM sodium phosphate (pH 6.4), 5 mM NaCl, 1 mM DTT
# [4] = molecular target: T1, FLNa Ig21; assay: Isothermal titration calorimetry; assay type: binding; details: FLNa Ig21, 25 mM sodium phosphate (pH 6.4), 30 °C
# [5] = molecular target: T1, FLNa Ig21; assay: 15N HSQC NMR binding to FLNa Ig21; details: 15N-labeled Ig21, Bruker Avance 600 MHz, 30 °C; D3R peptide at 2-fold excess
# [6] = system: FLNa Ig19; assay: 15N HSQC NMR binding to FLNa Ig19; parameters: species or system human; details: 15N-labeled Ig19, Bruker Avance 600 MHz, 30 °C; 2-fold excess of peptide
# [7] = system: AT1R; assay: Filamin A phosphorylation in HEK-AT1R cells; assay type: cell-based, rat; details: serum starved 2 h, AngII 1 μM for 1 h, mean of N = 2
# Outline: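 HEK293 cells stably expressing HA-tagged rat AT1R were grown to 80–90% confluency and serum-starved 2 h. They were pretreated 30 min with vehicle or candesartan (10 μM), then given vehicle or AngII (1 μM) for 1 h. About 25 μg of M-PER lysate (protease and phosphatase inhibitors) was run on 4–12% SDS-PAGE. Blots were probed for pS2152-FLNa, FLNa and GAPDH by near-IR fluorescence. pFLNa/FLNa was expressed as fold over untreated; mean ± SEM, N = 2, unpaired t test.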
# [8] = system: FLNa; details: cited from earlier work
# [9] = molecular target: Filamin A Ig21 (Homo sapiens) (UniProt P21333); details: cited from earlier work
# [10] = molecular target: Human Filamin A immunoglobulin domain Ig21 (human); assay: ITC
# Filamin A (Homo sapiens), sequence (P21333 2-2647): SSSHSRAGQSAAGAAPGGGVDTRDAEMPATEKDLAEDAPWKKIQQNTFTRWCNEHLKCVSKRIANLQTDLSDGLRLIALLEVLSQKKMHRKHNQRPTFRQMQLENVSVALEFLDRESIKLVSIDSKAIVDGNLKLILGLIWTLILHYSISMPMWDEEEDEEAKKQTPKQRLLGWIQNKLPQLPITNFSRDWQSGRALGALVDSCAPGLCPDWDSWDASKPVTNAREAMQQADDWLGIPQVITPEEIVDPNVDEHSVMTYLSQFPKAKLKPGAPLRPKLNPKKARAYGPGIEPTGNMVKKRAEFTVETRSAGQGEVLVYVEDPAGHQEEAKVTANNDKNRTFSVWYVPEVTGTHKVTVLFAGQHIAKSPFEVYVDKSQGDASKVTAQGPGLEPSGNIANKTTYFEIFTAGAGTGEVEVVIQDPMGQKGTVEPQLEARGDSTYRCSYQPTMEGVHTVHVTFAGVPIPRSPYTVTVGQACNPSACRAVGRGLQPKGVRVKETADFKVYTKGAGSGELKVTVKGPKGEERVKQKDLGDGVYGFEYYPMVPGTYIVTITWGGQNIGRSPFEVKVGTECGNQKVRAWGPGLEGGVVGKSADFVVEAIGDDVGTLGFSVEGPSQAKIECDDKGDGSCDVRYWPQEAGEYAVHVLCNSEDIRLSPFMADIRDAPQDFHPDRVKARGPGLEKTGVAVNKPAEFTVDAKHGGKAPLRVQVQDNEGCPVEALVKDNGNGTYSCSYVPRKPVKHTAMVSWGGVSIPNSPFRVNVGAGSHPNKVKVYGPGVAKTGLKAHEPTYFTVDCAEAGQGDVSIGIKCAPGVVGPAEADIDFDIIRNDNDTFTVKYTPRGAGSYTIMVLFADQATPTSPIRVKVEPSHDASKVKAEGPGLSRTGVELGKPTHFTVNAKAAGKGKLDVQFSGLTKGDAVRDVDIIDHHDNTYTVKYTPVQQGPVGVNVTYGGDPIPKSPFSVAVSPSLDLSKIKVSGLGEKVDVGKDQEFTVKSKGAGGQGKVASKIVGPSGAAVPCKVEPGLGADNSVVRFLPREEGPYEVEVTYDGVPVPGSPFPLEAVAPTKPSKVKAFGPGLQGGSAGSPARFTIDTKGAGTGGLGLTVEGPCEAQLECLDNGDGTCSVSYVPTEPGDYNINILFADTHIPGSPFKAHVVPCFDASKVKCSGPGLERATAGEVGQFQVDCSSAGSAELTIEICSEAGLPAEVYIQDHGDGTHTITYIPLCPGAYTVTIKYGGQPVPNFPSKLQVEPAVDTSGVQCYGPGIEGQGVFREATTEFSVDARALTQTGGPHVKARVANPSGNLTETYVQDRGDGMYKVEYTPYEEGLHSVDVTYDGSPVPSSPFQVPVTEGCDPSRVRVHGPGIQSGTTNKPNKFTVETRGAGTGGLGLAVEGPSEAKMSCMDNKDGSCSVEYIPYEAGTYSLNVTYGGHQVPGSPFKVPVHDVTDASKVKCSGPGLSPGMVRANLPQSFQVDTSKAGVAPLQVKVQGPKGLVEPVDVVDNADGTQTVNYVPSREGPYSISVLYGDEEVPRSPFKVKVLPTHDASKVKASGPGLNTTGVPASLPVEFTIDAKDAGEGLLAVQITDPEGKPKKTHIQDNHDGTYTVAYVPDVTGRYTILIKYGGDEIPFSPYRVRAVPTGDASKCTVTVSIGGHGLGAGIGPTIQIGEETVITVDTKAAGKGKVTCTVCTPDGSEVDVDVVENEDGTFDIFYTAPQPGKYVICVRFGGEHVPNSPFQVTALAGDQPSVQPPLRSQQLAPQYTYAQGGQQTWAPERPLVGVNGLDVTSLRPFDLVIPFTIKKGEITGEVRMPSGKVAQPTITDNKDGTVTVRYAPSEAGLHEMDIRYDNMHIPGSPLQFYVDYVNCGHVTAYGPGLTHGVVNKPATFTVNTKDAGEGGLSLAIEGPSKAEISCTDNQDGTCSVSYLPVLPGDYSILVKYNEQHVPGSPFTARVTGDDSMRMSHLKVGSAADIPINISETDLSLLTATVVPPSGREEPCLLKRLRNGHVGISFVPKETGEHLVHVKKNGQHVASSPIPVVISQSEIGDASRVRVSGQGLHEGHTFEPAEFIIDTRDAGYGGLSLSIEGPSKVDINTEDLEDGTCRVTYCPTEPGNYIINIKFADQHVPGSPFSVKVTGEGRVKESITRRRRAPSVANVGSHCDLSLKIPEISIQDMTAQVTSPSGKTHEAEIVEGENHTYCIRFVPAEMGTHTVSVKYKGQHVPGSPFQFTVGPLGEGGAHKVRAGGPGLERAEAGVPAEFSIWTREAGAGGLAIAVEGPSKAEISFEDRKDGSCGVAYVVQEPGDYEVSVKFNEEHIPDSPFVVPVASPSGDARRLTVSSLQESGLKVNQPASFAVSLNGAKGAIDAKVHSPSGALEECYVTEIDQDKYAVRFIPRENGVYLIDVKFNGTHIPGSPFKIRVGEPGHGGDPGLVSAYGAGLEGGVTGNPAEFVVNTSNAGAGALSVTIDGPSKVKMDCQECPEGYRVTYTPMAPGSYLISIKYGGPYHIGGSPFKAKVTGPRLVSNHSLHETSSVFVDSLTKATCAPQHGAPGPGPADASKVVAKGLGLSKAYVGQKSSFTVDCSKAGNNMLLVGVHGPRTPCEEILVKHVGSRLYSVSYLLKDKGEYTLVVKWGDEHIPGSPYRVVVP
molecule,measurement,setting,value
C=CCCN1CCC2(CC1)CN(C(=O)c1c(F)cccc1F)c1ccc(Cl)cc12 [AR-inverse agonist],FLNa phosphorylation induced by constitutive activity of MAS,"[1]; 10 μM AR-inverse agonist during induction (24 h) and serum starvation (2 h), N = 3",abolished constitutive FLNa phosphorylation
O=S(=O)(NCCNC/C=C/c1ccc(Br)cc1)c1cccc2cnccc12 [H-89],inhibition of the increase in pFLNa in MAS-expressing cells,"[1]; H-89 10 μM, Discussion statement",60%
GPIbα (from UniProt P07359),Kd,[2],100 nM
KGHTFRSSLSVRLLKFSR [α1D-AR],solubility of peptide (in words),[3],limited
VRKLSNGRLSTSLKLGPLQPRGV [D3R],affinity for Ig21 by ITC (in words),[4],could not be assessed accurately by ITC because of its lower affinity; also recorded: binds with a lower affinity
same,HSQC spectral changes / binding to FLNa Ig21,[5],binds FLNa Ig19 and Ig21
same,HSQC spectral changes / binding to FLNa Ig19,[6],binds FLNa Ig19 and Ig21
"angiotensin II (DRVYIHPF; Angiotensin-2; UniProt P01019 25-32, looked up) [AngII]","filamin phosphorylation, increase (pFLNa/FLNa)",[7],5 fold
lysophosphatidic acid,level of FLNa phosphorylation,[8],increase the level of FLNa phosphorylation
β7 integrin C-terminal peptide Ct (from UniProt P26010),Kd,[9],40000 nM
LGKKFKRYFLQLLKYIPPKA [AT1R filamin binding motif (FBM) peptide],Kd,[10],800 nM
KKKRFKESLKVVLTRAFK [MAS filamin binding motif (FBM) peptide],Kd,[10],300 nM
KGHTFRSSLSVRLLKFSR [α1D-adrenoreceptor (α1D-AR) filamin binding motif (FBM) peptide],Kd,[10],800 nM
